{
  "source": "ChEMBL document CHEMBL1255259",
  "about": "“Phosphorothioate-modified oligodeoxynucleotides inhibit human cytomegalovirus replication by blocking virus entry” (Antimicrob Agents Chemother, 2008)",
  "key": {"unidentified adenovirus": {"test_system": "unidentified adenovirus", "assay": "Antimicrobial activity against unidentified adenovirus infected in compound pretreated HELF assessed as inhibition of viral replication", "format": "functional, organism-based", "summary_of_the_method": "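HELF pretreated 1 h with ODN (0.1 or 1 μM), infected with an adenovirus clinical isolate (MOI 1); ODN kept after 2 h adsorption. Harvest at 4 days p.i., sonication, plaque titration on HELF. Means ± SD, three experiments.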"}, "[1]": {"test_system": "Vesicular stomatitis Indiana virus", "assay": "Antimicrobial activity against Vesicular stomatitis Indiana virus infected in compound pretreated HELF assessed as inhibition of viral replication", "format": "functional, organism-based", "summary_of_the_method": "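HELFs exposed to ODN (0.1 or 1 μM) for 1 h, then infected with VSV serotype Indiana at MOI 1 (2 h adsorption, 37°C). ODN kept in the medium until 48 h p.i. Cells and supernatants were pooled, sonicated and titrated by plaque assay on HELFs. Data are means ± standard deviations of three independent experiments, duplicate wells.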"}, "Human alphaherpesvirus 1 [2]": {"test_system": "Human alphaherpesvirus 1", "assay": "Antimicrobial activity against Human herpesvirus 1 infected in compound pretreated HELF assessed as inhibition of viral replication at 0.1 uM", "format": "functional, organism-based", "summary_of_the_method": "(§1)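 HELF pretreated with ODN (0.1 or 1 μM) 1 h before infection with a clinical HSV-1 isolate at MOI 0.1; ODN kept in medium after 2 h adsorption. Harvest at 48 h p.i., sonication, plaque titration on Vero cells. Means ± SD of three independent experiments.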"}, "Human betaherpesvirus 5 [3]": {"test_system": "Human betaherpesvirus 5", "assay": "Antimicrobial activity against Human cytomegalovirus AD169 infected in compound pretreated HELF assessed as inhibition of viral replication measured after 6 days post-infection", "format": "functional, organism-based", "conditions": "Human betaherpesvirus 5, AD169, HELF", "summary_of_the_method": "(§2)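 HELF pretreated with ODN 1 h before infection with HCMV AD169 (MOI 1); ODN kept in medium after 2 h adsorption at 37°C. At 6 days p.i., cells plus supernatants sonicated and titrated by plaque assay on HELF; plaques counted microscopically, expressed as PFU/ml (log10) or % of control. IC50/IC90 by linear regression; duplicate wells, three independent experiments, means ± SD.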"}, "[4]": {"assay": "Antimicrobial activity against Murine cytomegalovirus (strain Smith) infected in compound pretreated mouse NIH 3T3 cells assessed as inhibition of viral replication", "format": "functional, cell-based", "conditions": "Murid betaherpesvirus 1, NIH3T3", "summary_of_the_method": "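NIH 3T3 pretreated 1 h with ODN, infected with MCMV Smith (MOI 1); ODN kept after 2 h adsorption at 37°C. Harvest at 6 days p.i., sonication, plaque assay on NIH 3T3; IC50 from plaque reduction. Means ± SD, three experiments.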"}, "Human betaherpesvirus 5 [5]": {"test_system": "Human betaherpesvirus 5", "assay": "Antimicrobial activity against Human cytomegalovirus AD169 infected in 1 uM compound pretreated HELF assessed as inhibition of viral replication measured after 6 days post-infection", "format": "functional, organism-based", "summary_of_the_method": "as §2"}, "Human betaherpesvirus 5 [6]": {"test_system": "Human betaherpesvirus 5", "assay": "Antimicrobial activity against Human cytomegalovirus AD169 infected in HELF assessed as inhibition of viral replication at 1 uM measured after 6 days post-infection", "format": "functional, organism-based"}, "Human betaherpesvirus 5 [7]": {"test_system": "Human betaherpesvirus 5", "assay": "Antimicrobial activity against 0.1 uM compound pretreated Human cytomegalovirus AD169 infected in HELF assessed as reduction in viral titer 37 degC", "format": "functional, organism-based", "summary_of_the_method": "(§3)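 HCMV AD169 (10^4 PFU) incubated with ODN at 0.1 μM at 4 or 37°C for various times; samples then diluted to bring ODN below an antivirally active level; residual infectivity titrated by plaque assay on HELF. Means ± SD of three independent experiments.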"}, "Human alphaherpesvirus 1 [8]": {"test_system": "Human alphaherpesvirus 1", "assay": "Antimicrobial activity against Human herpesvirus 1 infected in compound pretreated HELF assessed as inhibition of viral replication at 1 uM", "format": "functional, organism-based", "summary_of_the_method": "as §1"}, "[9]": {"assay": "Cytotoxicity against HELF assessed as cell viability after 6 days by MTT assay", "format": "cell-based", "conditions": "human, HELF cells", "summary_of_the_method": "(§4)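 HELF exposed to rising ODN concentrations (up to 10 μM) for 6 days; viable cells measured by MTT. CC50 taken as concentration that cuts viability to 50%.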"}, "[10]": {"assay": "Cytotoxicity against HELF assessed as cell viability by MTT assay after 6 days at <=10 uM", "format": "cell-based", "conditions": "human, 144 h", "summary_of_the_method": "as §4"}, "Human betaherpesvirus 5 [11]": {"test_system": "Human betaherpesvirus 5", "assay": "Antimicrobial activity against Human cytomegalovirus AD169 infected in 0.1 uM compound pretreated HELF assessed as inhibition of viral replication measured after 6 days post-infection", "format": "functional, organism-based", "summary_of_the_method": "as §2"}, "Human betaherpesvirus 5 [12]": {"test_system": "Human betaherpesvirus 5", "assay": "Antimicrobial activity against Human herpesvirus 5 strain AD169 infected in HELF assessed as pp65 nuclear localization at 0.1 uM after 2 hrs […]", "format": "functional, organism-based"}, "Human betaherpesvirus 5 [13]": {"test_system": "Human betaherpesvirus 5", "assay": "Antimicrobial activity against Human cytomegalovirus AD169 infected in HELF assessed as inhibition of viral replication at 0.1 uM measured after 6 days post-infection", "format": "functional, organism-based"}, "Human betaherpesvirus 5 [14]": {"test_system": "Human betaherpesvirus 5", "assay": "Antimicrobial activity against 0.1 uM compound pretreated Human cytomegalovirus AD169 infected in HELF assessed as reduction in viral titer at 4 degC", "format": "functional, organism-based", "summary_of_the_method": "as §3"}},
  "note": "Active and inactive are the calls of the source. No cut-off for these calls is given here.",
  "data": [
    {"smiles": "Cc1cn([C@H]2C[C@H](OP(O)(O)=S)[C@@H](COP(O)(=S)O[C@H]3C[C@H](n4cc(C)c(=O)[nH]c4=O)O[C@@H]3COP(O)(=S)O[C@H]3[C@@H](O)[C@H](n4ccc(N)nc4=O)O[C@@H]3COP(O)(=S)O[C@H]3[C@@H](O)[C@H](n4cnc5c(=O)[nH]c(N)nc54)O[C@@H]3COP(O)(=S)O[C@H]3C[C@H](n4cc(C)c(=O)[nH]c4=O)O[C@@H]3COP(O)(=S)O[C@H]3[C@@H](O)[C@H](n4cnc5c(=O)[nH]c(N)nc54)O[C@@H]3COP(O)(=S)O[C@H]3C[C@H](n4cc(C)c(=O)[nH]c4=O)O[C@@H]3COP(O)(=S)O[C@H]3C[C@H](n4cc(C)c(=O)[nH]c4=O)O[C@@H]3COP(O)(=S)O[C@H]3C[C@H](n4cc(C)c(=O)[nH]c4=O)O[C@@H]3COP(O)(=S)O[C@H]3C[C@H](n4cc(C)c(=O)[nH]c4=O)O[C@@H]3COP(O)(=S)O[C@H]3[C@@H](O)[C@H](n4ccc(N)nc4=O)O[C@@H]3COP(O)(=S)O[C@H]3[C@@H](O)[C@H](n4cnc5c(=O)[nH]c(N)nc54)O[C@@H]3COP(O)(=S)O[C@H]3C[C@H](n4cc(C)c(=O)[nH]c4=O)O[C@@H]3COP(O)(=S)O[C@H]3[C@@H](O)[C@H](n4cnc5c(=O)[nH]c(N)nc54)O[C@@H]3COP(O)(=S)O[C@H]3C[C@H](n4cc(C)c(=O)[nH]c4=O)O[C@@H]3COP(O)(=S)O[C@H]3C[C@H](n4cc(C)c(=O)[nH]c4=O)O[C@@H]3COP(O)(=S)O[C@H]3C[C@H](n4cc(C)c(=O)[nH]c4=O)O[C@@H]3COP(O)(=S)O[C@H]3C[C@H](n4cc(C)c(=O)[nH]c4=O)O[C@@H]3COP(O)(=S)O[C@H]3[C@@H](O)[C@H](n4ccc(N)nc4=O)O[C@@H]3COP(O)(=S)O[C@H]3[C@@H](O)[C@H](n4cnc5c(=O)[nH]c(N)nc54)O[C@@H]3COP(O)(=S)O[C@H]3C[C@H](n4cc(C)c(=O)[nH]c4=O)O[C@@H]3COP(O)(=S)O[C@H]3[C@@H](O)[C@H](n4ccc(N)nc4=O)O[C@@H]3COP(O)(=S)O[C@H]3[C@@H](O)[C@H](n4cnc5c(=O)[nH]c(N)nc54)O[C@@H]3COP(O)(=S)O[C@H]3C[C@H](n4cc(C)c(=O)[nH]c4=O)O[C@@H]3CO)O2)c(=O)[nH]c1=O", "note": "(stereo partly specified)", "values": [
      {"measurement": "inhibition", "setting": "unidentified adenovirus", "value": "inactive"},
      {"measurement": "inhibition", "setting": "[1]", "value": "inactive"},
      {"measurement": "inhibition", "setting": "Human alphaherpesvirus 1 [2]", "value": "inactive"},
      {"measurement": "IC50", "setting": "Human betaherpesvirus 5 [3]", "value": 30, "unit": "nM"},
      {"measurement": "IC90", "setting": "Human betaherpesvirus 5 [3]", "value": 220, "unit": "nM"},
      {"measurement": "IC50", "setting": "[4]", "value": 20, "unit": "nM"},
      {"measurement": "inhibition", "setting": "Human betaherpesvirus 5 [5]", "value": "Active"},
      {"measurement": "inhibition", "setting": "Human betaherpesvirus 5 [6]", "value": "inactive"},
      {"measurement": "inhibition", "setting": "Human betaherpesvirus 5 [7]", "value": "inactive"},
      {"measurement": "inhibition", "setting": "Human alphaherpesvirus 1 [8]", "value": "inactive"},
      {"measurement": "CC50 at 144 h", "setting": "[9]", "value": "> 10", "unit": "µM"},
      {"measurement": "Activity", "setting": "[10]", "value": "Non-toxic"},
      {"measurement": "inhibition", "setting": "Human betaherpesvirus 5 [11]", "value": "Active"},
      {"measurement": "inhibition", "setting": "Human betaherpesvirus 5 [12]", "value": "Active"},
      {"measurement": "inhibition", "setting": "Human betaherpesvirus 5 [13]", "value": "inactive"},
      {"measurement": "inhibition", "setting": "Human betaherpesvirus 5 [14]", "value": "inactive"}
    ]}
  ]
}
